Laboratory results: ChEMBL document CHEMBL4680236, “Design, synthesis and structure-activity relationships of novel 15-membered macrolides: Quinolone/quinoline-containing sidechains tethered to the C-6 position of azithromycin acylides” (Eur J Med Chem, 2020)
Converted amounts (≈) assume the structure as drawn.

What was measured:
Streptococcus pneumoniae [1] = test: Bactericidal activity against penicillin-susceptible Streptococcus pneumoniae PU09 harboring mef gene; format: functional
Outline: (§1)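 Bacteria were exposed to 1- to 8-fold their MIC of test sample, then transferred to fresh culture medium without antibacterial compound and incubated for the required time. Colonies were then counted. MBC is the lowest concentration giving a reduction in colony number of >3 Log₁₀.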

Haemophilus influenzae [2] = test: Antibacterial activity against azithromycin-susceptible Haemophilus influenzae ATCC 49247 assessed as reduction in microbial growth relative to ciprofloxacin; format: functional
Staphylococcus aureus [3] = test: Antibacterial activity against MLSB/methicillin-resistant Staphylococcus aureus 15B196 assessed as reduction in microbial growth; format: functional
Streptococcus pyogenes [4] = test: Antibacterial activity against MLSB-resistant Streptococcus pyogenes 12-206 harboring ermA gene assessed as reduction in microbial growth; format: functional
Haemophilus influenzae [5] = test: Antibacterial activity against azithromycin-susceptible Haemophilus influenzae ATCC 49247 assessed as reduction in microbial growth; format: functional
Staphylococcus aureus [6] = test: Ratio of MBC to MIC against MLSB/methicillin/ciprofloxacin-resistant Staphylococcus aureus PU32 harboring ermA gene; format: functional
Haemophilus influenzae [7] = test: Ratio of MBC to MIC against azithromycin-susceptible Haemophilus influenzae ATCC 49247; format: functional
Staphylococcus aureus [8] = test: Antibacterial activity against MLSB/methicillin-resistant Staphylococcus aureus 15B196 assessed as reduction in microbial growth relative to ciprofloxacin; format: functional
Streptococcus pneumoniae [9] = test: Antibacterial activity against penicillin-susceptible Streptococcus pneumoniae PU09 harboring mef gene assessed as reduction in microbial growth; format: functional
Streptococcus pyogenes [10] = test: Bactericidal activity against MLSB-resistant Streptococcus pyogenes 12-206 harboring ermA gene; format: functional; outline: as §1
Streptococcus pyogenes [11] = test: Ratio of MBC to MIC against MLSB-resistant Streptococcus pyogenes 12-206 harboring ermA gene; format: functional
Staphylococcus aureus [12] = test: Bactericidal activity against MLSB/methicillin/ciprofloxacin-resistant Staphylococcus aureus PU32 harboring ermA gene; format: functional; outline: as §1
Staphylococcus aureus [13] = test: Antibacterial activity against MLSB/methicillin/ciprofloxacin-resistant Staphylococcus aureus PU32 harboring ermA gene assessed as reduction in microbial growth relative to ciprofloxacin; format: functional
Streptococcus pneumoniae [14] = test: Bactericidal activity against MLSB-resistant Streptococcus pneumoniae 07P390 harboring ermB gene assessed as reduction in microbial growth; format: functional; outline: as §1
Streptococcus pneumoniae [15] = test: Antibacterial activity against Erythromycin-susceptible Streptococcus pneumoniae ATCC 49619 assessed as reduction in microbial growth; format: functional
Staphylococcus aureus [16] = test: Antibacterial activity against MLSB/methicillin/ciprofloxacin-resistant Staphylococcus aureus PU32 harboring ermA gene assessed as reduction in microbial growth; format: functional
Streptococcus pneumoniae [17] = test: Ratio of MBC to MIC against Erythromycin-susceptible Streptococcus pneumoniae ATCC 49619; format: functional
Staphylococcus aureus [18] = test: Bactericidal activity against MLSB/methicillin-resistant Staphylococcus aureus 15B196; format: functional; outline: as §1
Streptococcus pneumoniae [19] = test: Antibacterial activity against MLSB-resistant Streptococcus pneumoniae 07P390 harboring ermB gene assessed as reduction in microbial growth; format: functional
Streptococcus pneumoniae [20] = test: Ratio of MBC to MIC against penicillin-susceptible Streptococcus pneumoniae PU09; format: functional
Streptococcus pneumoniae [21] = test: Bactericidal activity against Erythromycin-susceptible Streptococcus pneumoniae ATCC 49619; format: functional
Outline: (§2)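 Bacteria were exposed to 1- to 8-fold MIC of the sample, then transferred to fresh medium without antibacterial. After further incubation, colonies were counted. MBC was taken as the lowest concentration giving a >3 log10 reduction in colony number.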

Haemophilus influenzae [22] = test: Bactericidal activity against azithromycin-susceptible Haemophilus influenzae ATCC 49247; format: functional; outline: as §2
Streptococcus pneumoniae [23] = test: Ratio of MBC to MIC against MLSB-resistant Streptococcus pneumoniae 07P390 harboring ermB; format: functional
Staphylococcus aureus [24] = test: Ratio of MBC to MIC against MLSB/methicillin-resistant Staphylococcus aureus 15B196; format: functional
Escherichia coli [25] = test: Antibacterial activity against Escherichia coli JW5503-1 depletion of toIC efflux gene assessed as reduction in microbial growth; format: functional
Escherichia coli [26] = test: Antibacterial activity against Escherichia coli BW25113 depletion of toIC efflux gene assessed as reduction in microbial growth; format: functional
Escherichia coli [27] = test: Antibacterial activity against Escherichia coli JW5503-KanS depletion of toIC efflux gene assessed as reduction in microbial growth; format: functional
Escherichia coli [28] = test: Antibacterial activity against NDM-1 producing Escherichia coli […] assessed as reduction in microbial growth; format: functional
Enterococcus faecalis = test: Antibacterial activity against vancomycin-susceptible Enterococcus faecalis ATCC 29212 assessed as reduction in microbial growth; format: functional
Shigella = test: Antibacterial activity against Shigella ATCC 12022 assessed as reduction in microbial growth; format: functional
Staphylococcus aureus [29] = test: Antibacterial activity against methicillin-susceptible Staphylococcus aureus ATCC 29213 assessed as reduction in microbial growth; format: functional
Staphylococcus aureus [30] = test: Antibacterial activity against methicillin-resisitant Staphylococcus aureus 16-30 assessed as reduction in microbial growth; format: functional
Enterobacter cloacae = test: Antibacterial activity against Enterobacter cloacae ATCC 43560 assessed as reduction in microbial growth; format: functional
Klebsiella pneumoniae = test: Antibacterial activity against NDM-1 producing Klebsiella pneumoniae ATCC BAA-2146 assessed as reduction in microbial growth; format: functional
[31] = system: Staphylococcus epidermidis; test: Antibacterial activity against methicillin-resistant Staphylococcus epidermidis 16-5 assessed as reduction in microbial growth; format: functional
Enterococcus faecium = test: Antibacterial activity against vancomycin-resistant Enterococcus faecium ATCC 700221 assessed as reduction in microbial growth
[32] = system: Staphylococcus epidermidis; test: Antibacterial activity against methicillin-susceptible Staphylococcus epidermidis ATCC 12228 assessed as reduction in microbial growth; format: functional
Klebsiella aerogenes = test: Antibacterial activity against Enterobacter aerogenes ATCC 13048 assessed as reduction in microbial growth; format: functional
Acinetobacter baumannii = test: Antibacterial activity against Acinetobacter baumannii ATCC 19606 assessed as reduction in microbial growth; format: functional; conditions: ATCC 19606 = CIP 70.34 = JCM 6841

Row | Compound | MBC (Streptococcus pneumoniae [1]) [µg/mL] | fold change (FC) (Haemophilus influenzae [2]) | MIC (Staphylococcus aureus [3]) [µg/mL] | MIC (Streptococcus pyogenes [4]) [µg/mL] | MIC (Haemophilus influenzae [5]) [µg/mL] | Ratio (Staphylococcus aureus [6]) | Ratio (Haemophilus influenzae [7]) | fold change (FC) (Staphylococcus aureus [8]) | MIC (Streptococcus pneumoniae [9]) [µg/mL] | MBC (Staphylococcus aureus [12]) [µg/mL] | fold change (FC) (Staphylococcus aureus [13]) | MBC (Streptococcus pneumoniae [14]) [µg/mL] | MIC (Streptococcus pneumoniae [15]) [µg/mL] | MIC (Staphylococcus aureus [16]) [µg/mL] | Ratio (Streptococcus pneumoniae [17]) | MBC (Staphylococcus aureus [18]) [µg/mL] | MIC (Streptococcus pneumoniae [19]) [µg/mL] | Ratio (Streptococcus pneumoniae [20]) | MBC (Streptococcus pneumoniae [21]) [µg/mL] | MBC (Haemophilus influenzae [22]) [µg/mL] | other results
1 | CC[C@H]1OC(=O)[C@H](C)[C@@H](OC(=O)Cc2ccccn2)[C@H](C)[C@@H](O[C@@H]2O[C@H](C)C[C@H](N(C)C)[C@H]2O)[C@](C)(OC(=O)CCNCCC#Cc2ccc3ncccc3c2)C[C@@H](C)CN(C)[C@H](C)[C@@H](O)[C@]1(C)O | 1 (≈ 1.04 µM) | 344 | > 256 | 2 | 4 | >8 | 2 | >44 | 0.5 | > 32 | 0.0054 | 64 | 0.03 | 4 | 1 | > 256 | 32 | 2 | 0.03 (≈ 0.0312 µM) | 8 (≈ 8.33 µM) | MBC (Streptococcus pyogenes [10]): > 16 µg/mL; Ratio (Streptococcus pyogenes [11]): >8
2 | CC[C@H]1OC(=O)[C@H](C)[C@@H](OC(=O)Cc2ccccn2)[C@H](C)[C@@H](O[C@@H]2O[C@H](C)C[C@H](N(C)C)[C@H]2O)[C@](C)(OC(=O)CCN2CCN(c3cc4c(cc3F)c(=O)c(C(N)=O)cn4C3CC3)CC2)C[C@@H](C)CN(C)[C@H](C)[C@H]2OC(=O)O[C@@]21C | 16 (≈ 14.3 µM) | – | 32 | 16 | 256 | >8 | – | – | 8 | > 256 | – | 32 | 4 | 32 | 2 | > 256 | 32 | 2 | 8 (≈ 7.14 µM) | > 256 | MBC (Streptococcus pyogenes [10]): 16 µg/mL (≈ 14.3 µM); Ratio (Streptococcus pyogenes [11]): 1; Ratio (Streptococcus pneumoniae [23]): 1; Ratio (Staphylococcus aureus [24]): >8
3 | CC[C@H]1OC(=O)[C@H](C)[C@@H](O[C@H]2C[C@@](C)(OC)[C@@H](O)[C@H](C)O2)[C@H](C)[C@@H](O[C@@H]2O[C@H](C)C[C@H](N(C)C)[C@H]2O)[C@](C)(O)C[C@@H](C)CN(C)[C@H](C)[C@@H](O)[C@]1(C)O [AZITHROMYCIN] | 16 (≈ 21.4 µM) | 22 | > 256 | – | 2 | 1 | 4 | >226 | 8 | 32 (≈ 42.7 µM) | 0.22 | > 257 | 0.062 | 32 | 4 | > 256 | 256 | 2 | 0.25 (≈ 0.334 µM) | 8 (≈ 10.7 µM) | MIC (Escherichia coli [25]): 4 µg/mL; MIC (Escherichia coli [26]): > 16 µg/mL; MIC (Escherichia coli [27]): 2 µg/mL
4 | C[C@H]1COc2c(N3CCN(C)CC3)c(F)cc3c(=O)c(C(=O)O)cn1c23.C[C@H]1COc2c(N3CCN(C)CC3)c(F)cc3c(=O)c(C(=O)O)cn1c23.O [LEVOFLOXACIN] | – | – | – | – | – | – | – | – | – | – | – | – | – | – | – | – | – | – | – | – | MIC (Escherichia coli [28]): 16 µg/mL; MIC (Enterococcus faecalis): 0.5 µg/mL; MIC (Shigella): < 0.03 µg/mL; MIC (Staphylococcus aureus [29]): 0.12 µg/mL; MIC (Staphylococcus aureus [30]): 32 µg/mL; MIC (Enterobacter cloacae): < 0.03 µg/mL; MIC (Klebsiella pneumoniae): > 128 µg/mL; MIC [31]: 8 µg/mL; MIC (Enterococcus faecium): 32 µg/mL; MIC [32]: 0.12 µg/mL; MIC (Klebsiella aerogenes): 0.06 µg/mL; MIC (Acinetobacter baumannii): 0.25 µg/mL
5 | CC[C@H]1OC(=O)[C@H](C)C(=O)[C@H](C)[C@@H](O[C@@H]2O[C@H](C)C[C@H](N(C)C)[C@H]2O)[C@](C)(OC)C[C@@H](C)C(=O)[C@H](C)[C@H]2N(CCCCn3cnc(-c4cccnc4)c3)C(=O)O[C@]12C [TELITHROMYCIN] | 0.5 (≈ 0.616 µM) | 407 | 4 | 0.25 | 4 | – | – | >52 | 0.25 | – | 0.0032 | > 0.125 | ≤ 0.008 | 2 | – | – | 0.016 | 2 | ≤ 0.008 | – | Ratio (Streptococcus pneumoniae [23]): >8
